For data set [1], the system named is Rattus norvegicus. Description: Cardiotoxicity in Wistar rat assessed as QRS interval at 5 mg/kg, iv after 10 mins by ECG analysis. More on the design: dose 5 mg/kg, route intravenous. Conditions: in vivo. The format is toxicity, organism-based.
Data set [2] concerns Rattus norvegicus. Description: Cardiotoxicity in Wistar rat assessed as QRS interval at 5 mg/kg, iv after 15 mins by ECG analysis. The format is toxicity, organism-based. Also on record: dose 5 mg/kg, route intravenous. Conditions: in vivo, 0.25 h. Summed up:
(§1)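 Male normotensive Wistar rats, 170–350 g, six per group. Compound given iv at a constant volume of 1 mL/kg. ECG was recorded just before dosing and at 1, 5 and 15 min after. PQ, QRS and QT intervals and heart rate were read from the trace. Groups were compared by one-way ANOVA.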

Data set [3] relates to Rattus norvegicus. Description: Cardiotoxicity in Wistar rat assessed as PQ interval at 5 mg/kg, iv after 10 mins by ECG analysis. The note with it: in vivo. The format is toxicity, organism-based. More on the design: dose 5 mg/kg, route intravenous.
In data set [4] the test system is Rattus norvegicus. Description: Cardiotoxicity in Wistar rat assessed as QT interval at 5 mg/kg, iv after 15 mins by ECG analysis. The format is toxicity, organism-based. Also on record: dose 5 mg/kg, route intravenous. Conditions: in vivo, 0.25 h. The procedure, abridged: as §1
Data set [5] deals with Rattus norvegicus. Description: Cardiotoxicity in Wistar rat assessed as PQ interval at 5 mg/kg, iv after 5 mins by ECG analysis. The class given is toxicity, organism-based. Also on record: dose 5 mg/kg, route intravenous. The note with it: in vivo. The procedure, abridged: as §1
In data set [6] the test system is Rattus norvegicus. Description: Cardiotoxicity in Wistar rat assessed as PQ interval at 5 mg/kg, iv after 15 mins by ECG analysis. More on the design: dose 5 mg/kg, route intravenous. Conditions: in vivo, 0.25 h. The format is toxicity, organism-based. The procedure, abridged:
as §1

The subject of data set [7] is Rattus norvegicus. Description: Cardiotoxicity in Wistar rat assessed as hear beats per min at 5 mg/kg, iv after 10 mins by ECG analysis. The format is toxicity, organism-based. The note with it: in vivo. More on the design: dose 5 mg/kg, route intravenous.
Data set [8] relates to Rattus norvegicus. Description: Cardiotoxicity in Wistar rat assessed as QT interval at 5 mg/kg, iv after 5 mins by ECG analysis. The class given is toxicity, organism-based. More on the design: dose 5 mg/kg, route intravenous. The note with it: in vivo. Summed up:
as §1

Data set [9] concerns Rattus norvegicus. Description: Hypotensive activity in normotensive Wistar rat assessed as reduction of systolic blood pressure at 0.625 mg/kg, iv after 10 mins. The format is functional, Artery. Summed up: (§2)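 Male normotensive Wistar rats (170–350 g) anaesthetised with thiopental 75 mg/kg ip; right carotid artery cannulated with heparinised saline-filled polyethylene tubing for pressure recording. After a 5 min stabilisation, compound given into the caudal vein at 1 mL/kg. Systolic pressure is recorded at 0, 5, 10, 20, 30 and 60 min, and the data are reported as mean ± SEM of five to six animals, with one-way ANOVA.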

The test system of data set [10] is Rattus norvegicus. Description: Hypotensive activity in normotensive Wistar rat assessed as reduction of diastolic blood pressure at 1.25 mg/kg, iv after 20 mins. The class given is functional, Artery. The procedure, abridged:
(§3)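 Male normotensive Wistar rats were anaesthetised with thiopental 75 mg/kg ip. The right carotid artery was cannulated with heparinised saline for pressure recording. After 5 min of stabilisation, compound was injected into the tail vein at 1 mL/kg. Systolic and diastolic pressure were followed up to 60 min. Data are means ± SEM of 5–6 rats, analysed by one-way ANOVA.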

Data set [11] deals with Rattus norvegicus. Description: Hypotensive activity in normotensive Wistar rat assessed as reduction of systolic blood pressure at 1.25 mg/kg, iv after 5 mins. The class given is functional, Artery. Summed up: as §2
For data set [12], the system named is Rattus norvegicus. Description: Hypotensive activity in normotensive Wistar rat assessed as reduction of diastolic blood pressure at 0.625 mg/kg, iv after 30 mins. The format is functional, Artery. Summed up:
as §3

Data set [13] concerns Rattus norvegicus. Description: Hypotensive activity in normotensive Wistar rat assessed as reduction of diastolic blood pressure at 0.625 mg/kg, iv after 20 mins. The class given is functional, Artery. The procedure, abridged: as §3
Data set [14] relates to Rattus norvegicus. Description: Hypotensive activity in normotensive Wistar rat assessed as reduction of diastolic blood pressure at 0.625 mg/kg, iv after 60 mins. The format is functional, Artery. The procedure, abridged:
as §3

Data set [15] deals with Rattus norvegicus. Description: Hypotensive activity in normotensive Wistar rat assessed as reduction of diastolic blood pressure at 0.625 mg/kg, iv after 10 mins. The class given is functional, Artery. Summed up: as §3
The subject of data set [16] is Rattus norvegicus. Description: Hypotensive activity in normotensive Wistar rat assessed as reduction of systolic blood pressure at 1.25 mg/kg, iv after 30 mins. The class given is functional, Artery. The procedure, abridged:
as §2

Data set [17] has as its system Rattus norvegicus. Description: Hypotensive activity in normotensive Wistar rat assessed as reduction of systolic blood pressure at 1.25 mg/kg, iv after 60 mins. The class given is functional, Artery. Summed up:
as §2

The subject of data set [18] is Rattus norvegicus. Description: Hypotensive activity in normotensive Wistar rat assessed as reduction of systolic blood pressure at 0.625 mg/kg, iv after 20 mins. The class given is functional, Artery. Summed up: as §2
Data set [19] relates to Rattus norvegicus. Description: Hypotensive activity in normotensive Wistar rat assessed as reduction of diastolic blood pressure at 1.25 mg/kg, iv after 10 mins. The class given is functional, Artery. The procedure, abridged: as §3
Data set [20] deals with Rattus norvegicus. Description: Hypotensive activity in normotensive Wistar rat assessed as reduction of systolic blood pressure at 1.25 mg/kg, iv after 10 mins. The format is functional, Artery. Summed up:
as §2

Data set [21] has as its system Rattus norvegicus. Description: Hypotensive activity in normotensive Wistar rat assessed as reduction of systolic blood pressure at 0.625 mg/kg, iv after 5 mins. The format is functional, Artery. Summed up:
as §2

The test system of data set [22] is Rattus norvegicus. Description: Hypotensive activity in normotensive Wistar rat assessed as reduction of diastolic blood pressure at 1.25 mg/kg, iv after 5 mins. The class given is functional, Artery. The procedure, abridged: as §3
The subject of data set [23] is Rattus norvegicus. Description: Hypotensive activity in normotensive Wistar rat assessed as reduction of systolic blood pressure at 0.625 mg/kg, iv after 30 mins. The format is functional, Artery. Summed up: as §2
Data set [24] has as its system Rattus norvegicus. Description: Cardiotoxicity in Wistar rat assessed as QRS interval at 10 mg/kg, iv after 5 mins by ECG analysis. The class given is toxicity, organism-based. Also on record: dose 10 mg/kg, route intravenous. Conditions: in vivo. The procedure, abridged:
as §1

For data set [25], the system named is Rattus norvegicus. Description: Cardiotoxicity in Wistar rat assessed as QT interval at 10 mg/kg, iv after 10 mins by ECG analysis. Conditions: in vivo. The format is toxicity, organism-based. More on the design: dose 10 mg/kg, route intravenous.
The subject of data set [26] is Rattus norvegicus. Description: Cardiotoxicity in Wistar rat assessed as QT interval at 10 mg/kg, iv after 5 mins by ECG analysis. Conditions: in vivo. The class given is toxicity, organism-based. Also on record: dose 10 mg/kg, route intravenous. Summed up:
as §1

In data set [27] the test system is Rattus norvegicus. Description: Cardiotoxicity in Wistar rat assessed as QRS interval at 10 mg/kg, iv after 10 mins by ECG analysis. The format is toxicity, organism-based. More on the design: dose 10 mg/kg, route intravenous. The note with it: in vivo.
Data set [28] concerns Rattus norvegicus. Description: Cardiotoxicity in Wistar rat assessed as PQ interval at 10 mg/kg, iv after 15 mins by ECG analysis. The class given is toxicity, organism-based. Conditions: in vivo, 0.25 h. Also on record: dose 10 mg/kg, route intravenous. Summed up:
as §1

Data set [29] relates to Rattus norvegicus. Description: Cardiotoxicity in Wistar rat assessed as QT interval at 10 mg/kg, iv after 15 mins by ECG analysis. The class given is toxicity, organism-based. More on the design: dose 10 mg/kg, route intravenous. The note with it: in vivo, 0.25 h. Summed up:
as §1

In data set [30] the test system is Rattus norvegicus. Description: Cardiotoxicity in Wistar rat assessed as hear beats per min at 10 mg/kg, iv after 10 mins by ECG analysis. Conditions: in vivo. The class given is toxicity, organism-based. More on the design: dose 10 mg/kg, route intravenous.
The subject of data set [31] is Rattus norvegicus. Description: Cardiotoxicity in Wistar rat assessed as QRS interval at 10 mg/kg, iv after 15 mins by ECG analysis. Conditions: in vivo, 0.25 h. Also on record: dose 10 mg/kg, route intravenous. The format is toxicity, organism-based. Summed up: as §1
The test system of data set [32] is Rattus norvegicus. Description: Cardiotoxicity in Wistar rat assessed as hear beats per min at 10 mg/kg, iv after 15 mins by ECG analysis. The format is toxicity, organism-based. Also on record: dose 10 mg/kg, route intravenous. Conditions: in vivo, 0.25 h. The procedure, abridged:
as §1

Consider `Cl.Cl.O=c1c2ccccc2oc2c(OCC(O)CN3CCN(C/C=C/c4ccccc4)CC3)cccc12` (racemic), for which the Activity in the data set on Rattus norvegicus [1] was 23.5 ms; in the data set with Rattus norvegicus [2], 24 ms; in the data set on Rattus norvegicus [3], 41.7 ms; with Rattus norvegicus [4] it was 77.6 ms; with Rattus norvegicus [5], 41.5 ms; with Rattus norvegicus [6], 41.7 ms. The Activity in the data set with Rattus norvegicus [7] is on record as 311.3 bpm; with Rattus norvegicus [8] it was 76.4 ms.

As to `COc1ccccc1N1CCN(CC(COc2cccc3c(=O)c4ccccc4oc23)OC(C)=O)CC1.Cl` (racemic), the Activity in the data set on Rattus norvegicus [9] is reported as 123.8 mmHg; in the data set with Rattus norvegicus [10] it was 92.2 mmHg; in the data set on Rattus norvegicus [11], 119 mmHg; in the data set with Rattus norvegicus [12], 93.2 mmHg; in the data set on Rattus norvegicus [13] it was 95.4 mmHg; in the data set on Rattus norvegicus [14] it was 92 mmHg. In addition, the Activity in the data set on Rattus norvegicus [15] is 96.4 mmHg; with Rattus norvegicus [16] it was 117.6 mmHg; with Rattus norvegicus [17], 116.6 mmHg; with Rattus norvegicus [18] it was 122.2 mmHg; in the data set on Rattus norvegicus [19], 93.6 mmHg; in the data set on Rattus norvegicus [20], 118.4 mmHg. Also, the Activity in the data set with Rattus norvegicus [21] came out at 124.8 mmHg; in the data set with Rattus norvegicus [22] it was 92.8 mmHg; with Rattus norvegicus [23], 120.6 mmHg.

In the case of `Cl.Cl.Cl.O=c1c2ccc(Cl)cc2oc2c(OCC(O)CN3CCN(CCOc4ccccc4)CC3)cccc12` (racemic), the Activity in the data set with Rattus norvegicus [24] is listed as 18.8 ms; in the data set with Rattus norvegicus [25] it was 50.48 ms; in the data set with Rattus norvegicus [26], 54.4 ms; with Rattus norvegicus [27], 20.32 ms; with Rattus norvegicus [28], 32.81 ms; in the data set with Rattus norvegicus [10], 97.4 mmHg. Besides, the Activity is 117.2 mmHg in the data set with Rattus norvegicus [11]; 113.2 mmHg in the data set on Rattus norvegicus [16]; 114.8 mmHg in the data set on Rattus norvegicus [17]; 53.2 ms in the data set on Rattus norvegicus [29]; 101.2 mmHg with Rattus norvegicus [19]; 242.43 bpm in the data set with Rattus norvegicus [30]. Also, the Activity in the data set on Rattus norvegicus [20] was 115.2 mmHg; in the data set on Rattus norvegicus [31], 20.4 ms; in the data set with Rattus norvegicus [22] it was 102.6 mmHg; with Rattus norvegicus [32], 283.41 bpm.

For the origin of these results see ChEMBL document CHEMBL2311390, “Synthesis and preliminary evaluation of pharmacological properties of some piperazine derivatives of xanthone” (Bioorg Med Chem, 2013).
